Results published in ChEMBL document CHEMBL4196009, “Novel vitexin-inspired scaffold against leukemia” (Eur J Med Chem, 2018).

Tests used:
KOPN-8 [1] = experiment: Cell cycle arrest in human KOPN8 cells assessed as accumulation at G0/G1 phase at 5 uM after 24 hrs by propidium iodide staining-based flow cytometry (reference value: 24.77%); assay type: functional
Summary of the method: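 KOPN-8 cells treated 24 h alongside a DMSO vehicle and a staurosporine (2.0 µM) positive control. Apoptosis was scored by FITC Annexin V / propidium iodide flow cytometry with quadrant gating (early, late apoptotic). DNA content was measured by PI staining to give the percentage of cells in G0/G1, S and G2/M. Groups were compared by t-test; error bars are SD.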

MDA-MB-231 [2] = experiment: Cell cycle arrest in human MDA-MB-231 cells assessed as accumulation at G2/M phase at 5 uM after 24 hrs by propidium iodide staining-based flow cytometry (reference value: 9.38%); assay type: functional
Homo sapiens [3] = organism: Homo sapiens; experiment: Inhibition of RNA polymerase 2 C-terminal domain phosphorylation at Ser2 residue in human KOPN8 cells at 0.5 uM after 24 hrs by Western blot analysis; assay type: cell-based
Summary of the method: (§1)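 KOPN-8 cells were exposed to compound for 3 h and 24 h, with or without N-acetylcysteine added to a parallel set as antioxidant. Lysates were analysed by Western blot for cleaved PARP, Mcl-1, Ser-2-phosphorylated RNAPII CTD, cMyc, total Rb and pRb. Signals were compared against controls for dose-dependent change.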

KOPN-8 [4] = experiment: Induction of apoptosis in human KOPN8 cells assessed as late apoptotic cells at 10 uM after 24 hrs by Annexin V-FITC/propidium iodide staining-based flow cytometry (reference value: 9.5%); assay type: functional
Summary of the method: (§2)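 KOPN-8 cells were treated for 24 h, with a DMSO vehicle control and a staurosporine positive control. Cells were stained with FITC-Annexin V and propidium iodide and analysed by flow cytometry. Quadrant gating separated viable, early apoptotic, late apoptotic (Q2) and necrotic populations.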

[5] = molecular target: T1, Retinoblastoma-associated protein (Homo sapiens) (UniProt P06400); experiment: Inhibition of Rb phosphorylation in human KOPN8 cells assessed as ratio of phosphorylated Rb to total Rb levels at 10 uM after 24 hrs by Western blot analysis relative to control; assay type: cell-based
T1 sequence (whole entry): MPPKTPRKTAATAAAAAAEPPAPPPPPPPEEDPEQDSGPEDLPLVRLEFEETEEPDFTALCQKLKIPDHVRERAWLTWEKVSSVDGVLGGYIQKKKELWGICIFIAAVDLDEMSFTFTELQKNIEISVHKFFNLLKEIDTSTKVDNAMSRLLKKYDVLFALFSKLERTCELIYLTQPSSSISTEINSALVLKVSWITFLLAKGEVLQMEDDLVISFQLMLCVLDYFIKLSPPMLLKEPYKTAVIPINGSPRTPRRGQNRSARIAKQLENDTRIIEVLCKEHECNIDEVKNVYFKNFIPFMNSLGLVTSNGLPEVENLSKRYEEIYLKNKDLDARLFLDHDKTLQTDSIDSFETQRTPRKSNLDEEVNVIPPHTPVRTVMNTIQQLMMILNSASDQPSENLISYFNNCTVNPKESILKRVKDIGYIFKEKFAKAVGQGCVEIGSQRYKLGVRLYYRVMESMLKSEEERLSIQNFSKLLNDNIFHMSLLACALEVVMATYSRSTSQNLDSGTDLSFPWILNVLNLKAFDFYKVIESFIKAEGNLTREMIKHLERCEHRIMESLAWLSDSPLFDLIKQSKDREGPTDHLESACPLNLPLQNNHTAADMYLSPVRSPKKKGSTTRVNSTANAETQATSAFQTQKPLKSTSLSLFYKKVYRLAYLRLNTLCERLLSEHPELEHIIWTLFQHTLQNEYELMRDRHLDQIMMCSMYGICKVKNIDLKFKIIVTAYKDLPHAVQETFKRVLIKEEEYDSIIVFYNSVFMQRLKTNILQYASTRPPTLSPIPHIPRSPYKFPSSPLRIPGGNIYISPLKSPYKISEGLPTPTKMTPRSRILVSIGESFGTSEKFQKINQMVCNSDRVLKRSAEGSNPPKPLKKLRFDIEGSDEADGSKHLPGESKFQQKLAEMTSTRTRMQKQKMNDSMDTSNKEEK
Summary of the method: (§3)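 KOPN-8 pre-B ALL cells were treated for 3 h and 24 h, with or without N-acetyl cysteine added to a parallel set of cells as an antioxidant/ROS quencher. Lysates were analysed by Western blot for phosphorylated Rb and total Rb. The same blots also probed PARP cleavage, Mcl-1, Ser-2-phosphorylated RNAPII CTD and cMyc.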

SUP-B15 [6] = experiment: Induction of apoptosis in human SUP-B15 cells assessed as necrotic cells at 10 uM after 24 hrs by Annexin V-FITC/propidium iodide staining-based flow cytometry (reference value: 9.2%); assay type: functional
SUP-B15 [7] = experiment: Induction of apoptosis in human SUP-B15 cells assessed as late apoptotic cells at 10 uM after 24 hrs by Annexin V-FITC/propidium iodide staining-based flow cytometry (reference value: 2.2%); assay type: functional
KOPN-8 [8] = experiment: Induction of apoptosis in human KOPN8 cells assessed as necrotic cells at 10 uM after 24 hrs by Annexin V-FITC/propidium iodide staining-based flow cytometry (reference value: 0.2%); assay type: functional; summary of the method: as §2
MDA-MB-231 [9] = experiment: Cell cycle arrest in human MDA-MB-231 cells assessed as accumulation at G0/G1 phase at 20 uM after 24 hrs by propidium iodide staining-based flow cytometry (reference value: 70.47%); assay type: functional
[10] = molecular target: T1, Retinoblastoma-associated protein (Homo sapiens); experiment: Inhibition of Rb phosphorylation in human KOPN8 cells assessed as ratio of phosphorylated Rb to total Rb levels at 30 uM pre-treated with NAC for 1 hr and measured after 24 hrs by Western blot analysis relative to control; assay type: cell-based; summary of the method: as §3
KOPN-8 [11] = experiment: Effect on c-Myc expression in human KOPN8 cells at 100 uM pre-treated with NAC for 1 hr and measured after 24 hrs by Western blot analysis relative to control; assay type: functional
[12] = molecular target: T1, Retinoblastoma-associated protein (Homo sapiens); experiment: Inhibition of Rb phosphorylation in human KOPN8 cells assessed as ratio of phosphorylated Rb to total Rb levels at 100 uM after 24 hrs by Western blot analysis relative to control; assay type: cell-based; summary of the method: as §3
KOPN-8 [13] = experiment: Effect on c-Myc expression in human KOPN8 cells at 100 uM after 24 hrs by Western blot analysis relative to control; assay type: functional
Summary of the method: (§4)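 KOPN-8 cells were treated at 10–100 µM final, with or without N-acetylcysteine co-addition, for 3 h and 24 h. Lysates were analysed by Western blot for PARP cleavage, Mcl-1, phospho-Ser2 RNAPII CTD, c-Myc, total Rb and pRb. Levels are relative to the vehicle control.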

KOPN-8 [14] = experiment: Effect on c-Myc expression in human KOPN8 cells at 10 uM after 3 hrs by Western blot analysis relative to control; assay type: functional; summary of the method: as §4
Homo sapiens [15] = organism: Homo sapiens; experiment: Inhibition of RNA polymerase 2 C-terminal domain phosphorylation at Ser2 residue in human KOPN8 cells at 10 uM after 24 hrs by Western blot analysis relative to control; assay type: cell-based; summary of the method: as §1
KOPN-8 [16] = experiment: Induction of apoptosis in human KOPN8 cells assessed as effect on Mcl-1 level at 10 uM pre-treated with NAC for 1 hr and measured after 3 hrs by Western blot analysis relative to control; assay type: functional
[17] = molecular target: T1, Retinoblastoma-associated protein (Homo sapiens); experiment: Inhibition of Rb phosphorylation in human KOPN8 cells assessed as ratio of phosphorylated Rb to total Rb levels at 30 uM after 24 hrs by Western blot analysis relative to control; assay type: cell-based; summary of the method: as §3

| fold change (FC) [5] | fold change (FC) [10] | fold change (FC) [12] | fold change (FC) [17] | Structure (SMILES) | Activity (KOPN-8 [1]) | Activity (MDA-MB-231 [2]) | fold change (FC) (Homo sapiens [3]) | Activity (KOPN-8 [4]) | Activity (SUP-B15 [6]) | Activity (SUP-B15 [7]) | Activity (KOPN-8 [8]) | Activity (MDA-MB-231 [9]) | fold change (FC) (KOPN-8 [11]) | fold change (FC) (KOPN-8 [13]) | fold change (FC) (KOPN-8 [14]) | fold change (FC) (Homo sapiens [15]) | fold change (FC) (KOPN-8 [16]) |
| --- | --- | --- | --- | --- | --- | --- | --- | --- | --- | --- | --- | --- | --- | --- | --- | --- | --- |
| – | – | – | – | CN(C)C(=O)c1cc2cnc(Nc3ccc(N4CCNCC4)cn3)nc2n1C1CCCC1 [RIBOCICLIB] | 45.66% | 4.51% | 2.3 | – | – | – | – | – | – | – | – | – | – |
| 1 | 1 | 1 | 1 | COc1ccc(-c2c(I)c(=O)c3c(OC)cc(OC)cc3n2S(=O)(=O)c2ccc(OC)cc2)cc1 | – | – | – | 69.2% | 15.7% | 7% | 0.3% | 66.22% | 0.1 | 0.1 | 0.9 | 1.8 | 0.8 |
